In ChEMBL document CHEMBL4038268, “Methylpyrrole inhibitors of BET bromodomains” (Bioorg Med Chem Lett, 2017):

Experiments:
[1] = molecular target: Bromodomain-containing protein 2 (Homo sapiens, UniProt P25440); experiment: Binding affinity to BRD2 BD1-BD2 (G73 to A560 residues) (unknown origin) after 1 hr by Alexa-647-conjugated probe based TR-FRET assay
[2] = molecular target: Bromodomain and WD repeat-containing protein 1 (Homo sapiens, UniProt Q9NSI6); experiment: Inhibition of human WDR9 bromodomain 2 (A1310 to E1430 residues) expressed in bacterial expression system by BROMOscan assay
Mus musculus = experiment: Unbound AUC in mouse at 10 mg/kg, po; type: ADME, organism-based; conditions: in vivo
[3] = molecular target: T1, Transcription intermediary factor 1-alpha (Homo sapiens, UniProt O15164); experiment: Inhibition of human TRIM24-phd-bromo (P790 to P977 residues) expressed in bacterial expression system by BROMOscan assay
T1 sequence (O15164 whole entry): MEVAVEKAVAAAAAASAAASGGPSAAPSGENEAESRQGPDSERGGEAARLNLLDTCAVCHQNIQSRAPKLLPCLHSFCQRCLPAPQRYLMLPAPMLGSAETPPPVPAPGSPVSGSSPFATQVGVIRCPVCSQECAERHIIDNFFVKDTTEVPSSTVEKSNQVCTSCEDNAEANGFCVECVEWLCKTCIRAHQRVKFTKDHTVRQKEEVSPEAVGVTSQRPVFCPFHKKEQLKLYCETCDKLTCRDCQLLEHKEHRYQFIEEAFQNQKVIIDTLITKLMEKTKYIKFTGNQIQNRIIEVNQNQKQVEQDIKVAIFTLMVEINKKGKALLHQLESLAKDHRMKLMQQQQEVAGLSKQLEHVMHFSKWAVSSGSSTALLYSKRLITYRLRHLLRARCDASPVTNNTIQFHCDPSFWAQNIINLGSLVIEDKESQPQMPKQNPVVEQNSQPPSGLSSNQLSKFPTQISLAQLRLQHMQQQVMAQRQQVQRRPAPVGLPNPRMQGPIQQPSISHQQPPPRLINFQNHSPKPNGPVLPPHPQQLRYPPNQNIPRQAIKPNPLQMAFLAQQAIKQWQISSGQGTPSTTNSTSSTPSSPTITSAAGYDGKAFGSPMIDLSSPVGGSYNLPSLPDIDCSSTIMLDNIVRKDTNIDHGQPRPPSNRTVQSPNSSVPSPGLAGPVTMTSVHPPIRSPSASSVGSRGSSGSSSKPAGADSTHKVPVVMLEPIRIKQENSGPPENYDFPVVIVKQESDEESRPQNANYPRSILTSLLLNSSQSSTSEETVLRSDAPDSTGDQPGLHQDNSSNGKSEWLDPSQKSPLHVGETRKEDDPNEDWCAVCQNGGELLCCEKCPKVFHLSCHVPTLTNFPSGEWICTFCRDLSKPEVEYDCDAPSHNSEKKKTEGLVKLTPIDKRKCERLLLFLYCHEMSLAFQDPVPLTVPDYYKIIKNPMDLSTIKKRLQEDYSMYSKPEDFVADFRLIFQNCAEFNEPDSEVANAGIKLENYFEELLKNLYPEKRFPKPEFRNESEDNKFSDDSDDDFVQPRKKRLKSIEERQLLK

[4] = molecular target: Bromodomain-containing protein 3 (Homo sapiens, UniProt Q15059); experiment: Binding affinity to BRD3 BD1-BD2 (P24 to P416 residues) (unknown origin) after 1 hr by Alexa-647-conjugated probe based TR-FRET assay
Peregrin (Homo sapiens) = molecular target: T2, Peregrin (Homo sapiens) (UniProt P55201); experiment: Inhibition of human BRPF1 (E627 to G740 residues) expressed in bacterial expression system at 1 uM by BROMOscan assay
T2 sequence (whole entry): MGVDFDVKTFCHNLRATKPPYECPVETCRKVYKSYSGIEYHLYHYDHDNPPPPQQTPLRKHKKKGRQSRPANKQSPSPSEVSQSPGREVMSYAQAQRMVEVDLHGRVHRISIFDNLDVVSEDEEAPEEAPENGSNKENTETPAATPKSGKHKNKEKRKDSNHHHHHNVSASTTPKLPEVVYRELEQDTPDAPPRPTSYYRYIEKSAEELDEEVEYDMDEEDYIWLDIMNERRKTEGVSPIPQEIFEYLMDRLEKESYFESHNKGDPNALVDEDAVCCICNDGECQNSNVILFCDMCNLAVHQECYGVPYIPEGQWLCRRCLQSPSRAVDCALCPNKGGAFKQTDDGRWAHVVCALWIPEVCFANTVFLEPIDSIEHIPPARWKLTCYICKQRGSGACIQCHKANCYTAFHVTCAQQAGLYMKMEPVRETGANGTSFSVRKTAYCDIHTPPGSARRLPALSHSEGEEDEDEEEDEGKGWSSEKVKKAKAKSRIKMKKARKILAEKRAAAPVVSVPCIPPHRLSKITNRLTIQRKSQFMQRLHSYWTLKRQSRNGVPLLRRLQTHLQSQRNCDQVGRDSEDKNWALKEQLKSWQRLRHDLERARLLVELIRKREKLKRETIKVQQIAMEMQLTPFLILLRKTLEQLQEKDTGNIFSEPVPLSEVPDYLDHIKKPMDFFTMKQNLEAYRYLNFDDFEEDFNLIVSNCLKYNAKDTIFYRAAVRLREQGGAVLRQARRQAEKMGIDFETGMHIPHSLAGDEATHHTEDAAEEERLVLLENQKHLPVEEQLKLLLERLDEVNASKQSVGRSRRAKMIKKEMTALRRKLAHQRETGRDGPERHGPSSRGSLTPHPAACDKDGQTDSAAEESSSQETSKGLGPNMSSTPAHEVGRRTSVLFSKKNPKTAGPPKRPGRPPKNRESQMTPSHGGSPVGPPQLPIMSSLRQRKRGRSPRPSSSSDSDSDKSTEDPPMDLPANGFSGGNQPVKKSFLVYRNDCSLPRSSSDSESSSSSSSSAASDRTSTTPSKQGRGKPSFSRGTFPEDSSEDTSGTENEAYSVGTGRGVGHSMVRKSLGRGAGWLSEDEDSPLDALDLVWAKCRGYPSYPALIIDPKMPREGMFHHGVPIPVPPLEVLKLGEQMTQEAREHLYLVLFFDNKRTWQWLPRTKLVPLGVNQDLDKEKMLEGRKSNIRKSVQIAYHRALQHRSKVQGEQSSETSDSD

[5] = molecular target: Bromodomain-containing protein 4 (Homo sapiens, UniProt O60885); experiment: Binding affinity to His-tagged BRD4 BD1-BD2 (K57 to K550 residues) (unknown origin) after 1 hr by Alexa-647-conjugated probe based TR-FRET assay
[6] = molecular target: Bromodomain testis-specific protein (Homo sapiens, UniProt Q58F21); experiment: Binding affinity to BRDT BD1-BD2 (N21 to P380 residues) (unknown origin) after 1 hr by Alexa-647-conjugated probe based TR-FRET assay
MX1 = experiment: Antiproliferative activity against human MX1 cells incubated over 72 hrs by Cell Titre Glo luminescence assay; type: functional, cell-based; conditions: MX1, 72 h
Method in brief: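 Triple-negative breast cancer line MX-1 grown 3 days with compound. Proliferation read with the CellTiter-Glo kit. EC50 is the mean of two measurements.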

[7] = Permeability of the compound; type: physicochemical; conditions: not told; read-out: permeability

Bromodomain and WD repeat-containing protein 1, sequence (Q9NSI6 whole entry, the tested form may be a part): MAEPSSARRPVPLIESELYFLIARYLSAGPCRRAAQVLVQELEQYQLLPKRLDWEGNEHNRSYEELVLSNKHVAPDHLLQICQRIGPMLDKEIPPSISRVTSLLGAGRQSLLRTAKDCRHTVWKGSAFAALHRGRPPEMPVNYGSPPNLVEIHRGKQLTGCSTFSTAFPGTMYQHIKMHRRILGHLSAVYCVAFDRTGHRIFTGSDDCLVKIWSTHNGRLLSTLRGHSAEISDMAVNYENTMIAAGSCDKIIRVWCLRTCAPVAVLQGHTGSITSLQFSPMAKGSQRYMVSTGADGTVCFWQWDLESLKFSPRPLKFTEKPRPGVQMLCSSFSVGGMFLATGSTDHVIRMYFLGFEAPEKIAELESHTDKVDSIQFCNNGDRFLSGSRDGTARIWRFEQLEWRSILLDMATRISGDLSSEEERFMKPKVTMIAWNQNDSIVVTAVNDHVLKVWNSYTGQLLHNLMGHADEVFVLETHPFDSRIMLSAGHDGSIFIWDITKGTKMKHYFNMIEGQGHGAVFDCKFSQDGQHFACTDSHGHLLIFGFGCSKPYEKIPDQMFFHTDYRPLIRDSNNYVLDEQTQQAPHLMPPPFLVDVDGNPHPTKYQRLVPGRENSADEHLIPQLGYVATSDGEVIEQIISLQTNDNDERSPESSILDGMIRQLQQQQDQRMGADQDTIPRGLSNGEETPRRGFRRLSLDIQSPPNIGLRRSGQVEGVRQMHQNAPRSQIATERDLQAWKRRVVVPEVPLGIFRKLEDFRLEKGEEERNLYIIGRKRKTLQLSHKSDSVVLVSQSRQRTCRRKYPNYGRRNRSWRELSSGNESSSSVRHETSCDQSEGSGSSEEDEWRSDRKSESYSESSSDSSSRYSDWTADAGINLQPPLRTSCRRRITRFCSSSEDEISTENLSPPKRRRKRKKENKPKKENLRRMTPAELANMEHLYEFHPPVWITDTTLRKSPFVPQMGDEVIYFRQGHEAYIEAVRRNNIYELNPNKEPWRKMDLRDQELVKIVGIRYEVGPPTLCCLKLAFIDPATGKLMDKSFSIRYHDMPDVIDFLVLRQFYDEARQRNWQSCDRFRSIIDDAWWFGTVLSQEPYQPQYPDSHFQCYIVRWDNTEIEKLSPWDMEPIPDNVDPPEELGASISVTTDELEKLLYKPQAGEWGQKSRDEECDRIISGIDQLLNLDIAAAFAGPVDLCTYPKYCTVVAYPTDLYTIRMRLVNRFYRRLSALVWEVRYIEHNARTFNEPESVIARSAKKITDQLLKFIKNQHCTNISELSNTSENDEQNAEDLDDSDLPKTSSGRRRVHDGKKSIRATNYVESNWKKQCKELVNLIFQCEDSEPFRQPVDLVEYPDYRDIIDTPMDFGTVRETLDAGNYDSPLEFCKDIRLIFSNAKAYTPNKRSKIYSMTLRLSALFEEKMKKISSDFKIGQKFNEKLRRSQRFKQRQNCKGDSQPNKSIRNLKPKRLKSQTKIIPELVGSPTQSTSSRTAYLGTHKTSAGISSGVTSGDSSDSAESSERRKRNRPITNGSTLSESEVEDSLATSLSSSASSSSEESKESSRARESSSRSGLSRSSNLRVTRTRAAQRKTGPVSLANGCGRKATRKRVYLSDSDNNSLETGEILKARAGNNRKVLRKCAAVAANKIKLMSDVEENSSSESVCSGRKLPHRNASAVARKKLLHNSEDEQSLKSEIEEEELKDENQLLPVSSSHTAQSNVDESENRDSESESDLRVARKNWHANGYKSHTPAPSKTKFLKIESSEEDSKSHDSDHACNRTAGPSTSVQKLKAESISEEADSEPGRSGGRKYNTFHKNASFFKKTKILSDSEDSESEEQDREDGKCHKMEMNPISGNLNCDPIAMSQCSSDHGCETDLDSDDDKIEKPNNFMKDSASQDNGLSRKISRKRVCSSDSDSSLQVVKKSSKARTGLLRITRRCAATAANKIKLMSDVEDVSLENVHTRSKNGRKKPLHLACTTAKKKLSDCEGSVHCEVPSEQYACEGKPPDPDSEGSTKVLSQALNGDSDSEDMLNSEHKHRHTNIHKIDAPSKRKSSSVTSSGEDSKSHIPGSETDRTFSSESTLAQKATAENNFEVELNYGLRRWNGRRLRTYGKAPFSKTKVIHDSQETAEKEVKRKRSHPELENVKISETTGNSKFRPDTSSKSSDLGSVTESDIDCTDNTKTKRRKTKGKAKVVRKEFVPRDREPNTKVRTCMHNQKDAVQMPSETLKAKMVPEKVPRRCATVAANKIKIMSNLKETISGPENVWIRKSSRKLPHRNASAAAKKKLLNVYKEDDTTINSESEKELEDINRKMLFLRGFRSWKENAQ
Bromodomain-containing protein 2, sequence (P25440 whole entry, the tested form may be a part): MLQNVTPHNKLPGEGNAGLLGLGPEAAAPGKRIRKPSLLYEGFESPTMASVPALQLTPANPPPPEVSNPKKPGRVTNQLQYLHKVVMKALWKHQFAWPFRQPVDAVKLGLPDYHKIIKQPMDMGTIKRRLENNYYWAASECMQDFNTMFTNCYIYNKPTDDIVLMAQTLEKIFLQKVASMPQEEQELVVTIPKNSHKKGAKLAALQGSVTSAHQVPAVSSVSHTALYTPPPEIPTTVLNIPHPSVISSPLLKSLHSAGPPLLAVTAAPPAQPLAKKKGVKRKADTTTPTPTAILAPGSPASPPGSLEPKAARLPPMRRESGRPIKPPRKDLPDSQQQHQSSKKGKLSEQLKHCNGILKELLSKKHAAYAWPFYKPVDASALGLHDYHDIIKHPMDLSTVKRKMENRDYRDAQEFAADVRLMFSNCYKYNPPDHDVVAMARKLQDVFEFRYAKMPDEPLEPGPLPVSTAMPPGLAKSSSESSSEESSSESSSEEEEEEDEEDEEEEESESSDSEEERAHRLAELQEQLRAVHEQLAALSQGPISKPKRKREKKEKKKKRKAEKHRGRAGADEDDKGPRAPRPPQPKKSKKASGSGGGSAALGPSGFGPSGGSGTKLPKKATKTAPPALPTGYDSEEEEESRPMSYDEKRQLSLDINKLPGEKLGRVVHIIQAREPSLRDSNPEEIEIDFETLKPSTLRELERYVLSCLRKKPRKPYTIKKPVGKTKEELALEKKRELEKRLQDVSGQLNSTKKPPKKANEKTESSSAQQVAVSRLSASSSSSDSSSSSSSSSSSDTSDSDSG
Bromodomain-containing protein 3, sequence (Q15059 whole entry, the tested form may be a part): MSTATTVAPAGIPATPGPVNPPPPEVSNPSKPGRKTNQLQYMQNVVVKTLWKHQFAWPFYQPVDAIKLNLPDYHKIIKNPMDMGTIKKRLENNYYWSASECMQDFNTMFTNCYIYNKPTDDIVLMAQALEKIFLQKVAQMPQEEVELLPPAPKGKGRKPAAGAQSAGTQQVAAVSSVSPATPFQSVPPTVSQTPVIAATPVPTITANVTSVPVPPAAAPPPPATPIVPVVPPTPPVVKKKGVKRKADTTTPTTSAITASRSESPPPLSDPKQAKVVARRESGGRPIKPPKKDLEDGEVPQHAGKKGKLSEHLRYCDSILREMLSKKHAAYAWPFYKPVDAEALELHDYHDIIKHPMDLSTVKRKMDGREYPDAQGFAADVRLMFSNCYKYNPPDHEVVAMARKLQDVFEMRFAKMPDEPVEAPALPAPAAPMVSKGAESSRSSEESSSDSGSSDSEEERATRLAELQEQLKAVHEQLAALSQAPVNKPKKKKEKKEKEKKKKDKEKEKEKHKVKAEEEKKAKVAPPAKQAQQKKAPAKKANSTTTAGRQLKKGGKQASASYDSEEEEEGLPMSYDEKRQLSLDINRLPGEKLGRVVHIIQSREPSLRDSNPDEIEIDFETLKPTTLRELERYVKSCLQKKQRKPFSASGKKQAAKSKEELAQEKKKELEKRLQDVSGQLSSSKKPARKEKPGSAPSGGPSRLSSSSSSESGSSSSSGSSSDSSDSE

| Ki [1] | IC50 [2] | fAUC (Mus musculus) | IC50 [3] | Ki [4] | inhibition (Peregrin (Homo sapiens)) | Ki [5] | Ki [6] | Papp [7] | Structure (SMILES) | EC50 (MX1) |
| --- | --- | --- | --- | --- | --- | --- | --- | --- | --- | --- |
| 27 nM | > 10000 nM | 0.53 µM·h | > 10000 nM | 110 nM | 98.6% | 300 nM | 140 nM | 22 ×10⁻⁶ cm/s | Cc1[nH]c(-c2cc(S(C)(=O)=O)ccc2Oc2ccc(F)cc2F)c2c1C(=O)NCC2 | 900 nM |
| 160 nM | > 10000 nM | 0.86 µM·h | 10000 nM | 290 nM | 83% | 98 nM | 490 nM | 35 ×10⁻⁶ cm/s | Cn1cc(-c2cc(S(C)(=O)=O)ccc2Oc2ccc(F)cc2F)c2cc[nH]c(=O)c21 | 110 nM |

| Structure (SMILES) | Ki [1] | IC50 [2] | fAUC (Mus musculus) | IC50 [3] | Ki [4] | inhibition (Peregrin (Homo sapiens)) | Ki [5] | Ki [6] | Papp [7] | EC50 (MX1) |
| --- | --- | --- | --- | --- | --- | --- | --- | --- | --- | --- |
| Cc1[nH]c(-c2cc(NS(C)(=O)=O)ccc2Oc2ccccc2)c2c1C(=O)CCC2 | 14 nM | 10000 nM | 0.09 µM·h | > 10000 nM | 35 nM | 100% | 33 nM | 110 nM | 27 ×10⁻⁶ cm/s | 160 nM |
